Measurements reported in ChEMBL document CHEMBL4665652, “Discovery of novel quinoline sulphonamide derivatives as potent, selective and orally active RORγ inverse agonists” (Bioorg Med Chem Lett, 2019).

Assays:
[1] = Ratio of Cmax in mouse at 100 mg/kg, po to Cmax in mouse at 10 mg/kg, po; assay type: ADME, organism-based; settings: in vivo
Summary of the method: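 Oral ascending-dose PK in mice at 100 mg/kg (ratios against 10 mg/kg), given as a suspension in 1% methylcellulose 400cp + 0.1% Poloxamer. Cmax, AUClast and t1/2 come from plasma profiles.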

[2] = AUClast in mouse at 30 mg/kg, po; assay type: ADME, organism-based; design: time 0 - last, route oral, dose 30 mg/kg; settings: in vivo
Summary of the method: (§1)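 Mice dosed orally at 10, 30 or 100 mg/kg as a suspension in 1% methylcellulose 400cp + 0.1% Poloxamer (188). Tmax, Cmax, AUClast and oral t1/2 were taken from plasma concentration–time profiles. Ratios are the value at each dose over the value at 10 mg/kg.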

[3] = Tmax in mouse at 30 mg/kg, po; assay type: ADME, organism-based; settings: in vivo
Summary of the method: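 Mice dosed orally with an ascending-dose series at 10, 30 and 100 mg/kg. Compound given as a suspension in 1% methylcellulose 400cp + 0.1% poloxamer. Plasma Tmax taken from the concentration profiles. The Cmax ratio is expressed relative to the 10 mg/kg dose.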

[4] = Half life in mouse at 10 mg/kg, po; assay type: ADME, organism-based; settings: in vivo; summary of the method: as §1
[5] = (§2) In vivo inverse agonist activity at RORgamma in MOG(35-55) peptide/PTX-induced mechanistic C57BL/6 mouse model assessed as anti-CD3 induced IL-10 level in serum at 100 mg/kg, po dosed for 5 days during MOG/PTX priming and followed by 45 mins prior to anti-CD3 challenge and measured after 2 hrs (reference value: -11%); assay type: functional; settings: time 5 day
Summary of the method: (§3)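 Mice immunized with mouse MOG35-55 peptide plus pertussis toxin. After 5 days, compound given orally as a suspension in methylcellulose 400cp + 1% poloxamer, 45 min before an anti-CD3 challenge. Circulating cytokines measured 2 h later. Comparison vs vehicle by Dunnett post test.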

[6] = as §2, with “30” for “100”; assay type: functional; settings: time 5 day; summary of the method: as §3
[7] = as §2, with “10” for “100”; assay type: functional; settings: time 5 day; summary of the method: as §3
[8] = as §2, with “IL-2” for “IL-10”, “relative to control” for “(reference value: -11%)”; assay type: functional; settings: time 5 day; summary of the method: as §3
[9] = as §2, with “IL-2” for “IL-10”, “30” for “100”, “relative to control” for “(reference value: -11%)”; assay type: functional; settings: time 5 day; summary of the method: as §3
[10] = as §2, with “IFNgamma” for “IL-10”, “10” for “100”, “relative to control” for “(reference value: -11%)”; assay type: functional; settings: time 5 day; summary of the method: as §3
[11] = as §2, with “IL-6” for “IL-10”, “relative to control” for “(reference value: -11%)”; assay type: functional; settings: time 5 day; summary of the method: as §3
[12] = as §2, with “IL-17F” for “IL-10”, “relative to control” for “(reference value: -11%)”; assay type: functional; settings: time 5 day; summary of the method: as §3
[13] = as §2, with “IL-17F” for “IL-10”, “10” for “100”, “relative to control” for “(reference value: -11%)”; assay type: functional; settings: time 5 day; summary of the method: as §3
[14] = as §2, with “IL-17A” for “IL-10”, “relative to control” for “(reference value: -11%)”; assay type: functional; settings: time 5 day; summary of the method: as §3
[15] = as §2, with “IL-17A” for “IL-10”, “10” for “100”, “relative to control” for “(reference value: -11%)”; assay type: functional; settings: time 5 day; summary of the method: as §3
[16] = Unbound plasma clearance in mouse at 10 mg/kg, po or 1 mg/kg, iv; assay type: ADME, organism-based; settings: in vivo
Summary of the method: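 Mouse PK using two routes: iv at 1 mg/kg and po at 10 mg/kg. The po dose was a suspension in 1% methylcellulose 400cp + 0.1% Poloxamer 188. Unbound plasma clearance derived from the plasma profiles.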

[17] = Plasma clearance in mouse at 10 mg/kg, po or 1 mg/kg, iv; assay type: ADME, organism-based
Summary of the method: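 Mouse PK with iv 1 mg/kg and po 10 mg/kg, oral dose as a suspension in 1% methylcellulose 400cp + 0.1% Poloxamer 188. Plasma clearance (total and unbound), iv t1/2 and oral bioavailability F were derived from the iv and po profiles.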

[18] = Stability in human microsomes assessed as unbound intrinsic clearance; assay type: ADME, Microsome
Summary of the method: (§4)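 Unbound intrinsic clearance measured in human and mouse liver microsomes, expressed in L/h/kg. Values are geometric means of at least two separate runs.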

[19] = Stability in mouse microsomes assessed as unbound intrinsic clearance; assay type: ADME, Microsome; summary of the method: as §4
[20] = molecular target: T1, Nuclear receptor ROR-gamma (Homo sapiens, UniProt P51449); assay: Inverse agonist activity at RORgamma in human CD4+ T cells assessed as inhibition of IL17A secretion after 72 hrs by ELISA; assay type: cell-based, CD4+ve Th
T1 sequence (P51449 whole entry): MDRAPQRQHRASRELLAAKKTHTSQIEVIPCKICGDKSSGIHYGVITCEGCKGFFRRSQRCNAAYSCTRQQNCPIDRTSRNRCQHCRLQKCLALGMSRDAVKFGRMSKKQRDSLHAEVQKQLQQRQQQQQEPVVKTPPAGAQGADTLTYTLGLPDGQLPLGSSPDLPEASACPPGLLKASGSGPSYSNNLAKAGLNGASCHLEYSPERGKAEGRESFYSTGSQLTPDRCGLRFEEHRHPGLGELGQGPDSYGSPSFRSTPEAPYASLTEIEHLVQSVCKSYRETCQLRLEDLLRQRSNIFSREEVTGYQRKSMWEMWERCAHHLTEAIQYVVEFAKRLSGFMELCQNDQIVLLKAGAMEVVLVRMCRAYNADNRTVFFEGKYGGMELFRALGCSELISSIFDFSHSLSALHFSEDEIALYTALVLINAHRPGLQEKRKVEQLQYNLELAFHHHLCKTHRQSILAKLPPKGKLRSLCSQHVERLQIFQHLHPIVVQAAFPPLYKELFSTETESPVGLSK

[21] = as §2, with “TNFalpha” for “IL-10”, “30” for “100”, “relative to control” for “(reference value: -11%)”; assay type: functional; settings: time 5 day; summary of the method: as §3
[22] = test system: Mus musculus; assay: (§5) In vivo inverse agonist activity at RORgamma in po dosed MOG(35-55) peptide/PTX-induced mechanistic C57BL/6 mouse model assessed as anti-CD3 induced IL-17F level in serum dosed for 5 days during MOG/PTX priming and followed by 45 mins prior to anti-CD3 challenge and measured after 2 hrs relative to control; assay type: functional, organism-based; settings: dose mg/kg 10-100, time 5.0 day; summary of the method: as §3
[23] = test system: Mus musculus; assay: as §5, with “IL-22” for “IL-17F”; assay type: functional, organism-based; settings: dose mg/kg 10-100, time 5.0 day; summary of the method: as §3

With `CNC(=O)[C@@H]1CCCN1S(=O)(=O)c1ccc(Cl)c(COc2cccc3c(-c4cncn4C)cc(C(C)C)nc23)c1Cl` the Ratio [1] was 8.3, the AUC(0-t) [2] was 34200 ng·h/mL and the Tmax [3] was 15 min. For the same molecule, the half-life [4] was under 60 min, the Activity [5] was 807% and the Activity [6] was 66%. For the same molecule, the Activity [7] was -3%, the Activity [8] was -46% and the Activity [9] was -30%. For the same molecule, the Activity [10] was -39%, the Activity [11] was -21% and the Activity [12] was -60%. The Activity [13] was -20%, the Activity [14] was -62% and the Activity [15] was -23%. For the same molecule, the CL free [16] was 1620 mL/min/kg, the clearance [17] was 27.5 mL/min/kg and the CL free [18] was 33 mL/min/kg. The CL free [19] was 100 mL/min/kg, the EC50 [20] was 150 nM and the Activity [21] was -27%. For the same molecule, the Activity [22] was “Dose-dependent effect” and the Activity [23] was “Dose-dependent effect”.
